Measured values: ChEMBL document CHEMBL1126907, “Possible contribution of a glutathione conjugate to the long-duration action of beta-funaltrexamine” (J Med Chem, 1993)

Experiments:
[1] = Ratio of effective dose of morphine at 30 min after antagonism treatment by sc administration divided by its control; type: functional
Outline: (§1)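 Mice, radiant heat tail-flick. Antagonist given sc at 5 mg/kg. At the stated interval, sc morphine was given 30 min before testing. Post-treatment morphine ED50 was divided by control ED50. 95% confidence limits come from three or four animals.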

[2] = Ratio of effective dose of morphine at 24 hr after antagonism treatment by sc administration divided by its control; type: functional; outline: as §1
[3] = Ratio of Equivalent antagonist potencies after 24 hr of icv administration/Equivalent antagonist potencies after 24 hr of sc administration was determined; type: functional
[4] = Ratio of effective dose of morphine at 2 hr after antagonist treatment by icv administration (4.8 nmol) divided by its control; type: functional
Outline: (§2)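 Mice, radiant heat tail-flick. Antagonist given icv at 4.8 nmol/mouse. At the stated interval afterwards, morphine was given sc and the test read 30 min later. Morphine ED50 after treatment was divided by control ED50. 95% confidence limits come from three or four animals.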

[5] = Ratio of effective dose of morphine at 24 hr after antagonism treatment by icv administration (4.8 nmol) divided by its control ED50; type: functional; outline: as §2
[6] = Ratio of effective dose of morphine at 72 hr after antagonism treatment by icv administration (4.8 nmol) divided by its control ED50; type: functional; outline: as §2
Mus musculus [7] = assay: Equivalent antagonist potencies of compound was measured after 24 hr of sc administration; type: functional
[8] = Inhibitory concentration of morphine determined after treating with conjugate for 60 min of guinea pig ileum then divided by control IC50 in same preparation; type: functional
Outline: (§3)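 Electrically stimulated guinea pig ileum was incubated with conjugate (1 × 10^-6 M) for 60 min, then washed ≥40 times with buffer. The agonist IC50 (ethylketazocine or morphine) was then divided by the control IC50 in the same preparation. Assays were run in triplicate, with se reported.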

[9] = Inhibitory concentration of ethylketazocine determined after treating with conjugate for 60 min of guinea pig ileum then divided by control IC50 in same preparation; type: functional; outline: as §3
Mu-type opioid receptor [10] = molecular target: Mu-type opioid receptor (Mus musculus, UniProt P42866); assay: Inhibitory concentration against mu-opioid receptor in mouse vas deferens
Outline: (§4)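 Electrically stimulated guinea pig ileum longitudinal muscle or mouse vas deferens. Agonist IC50 for inhibition of the stimulated response was determined as described previously.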

Mu-type opioid receptor [11] = molecular target: Mu-type opioid receptor (Cavia porcellus, UniProt P97266); assay: Inhibitory concentration against mu-opioid receptor in guinea pig ileum; type: tissue-based; outline: as §4
Mus musculus [12] = assay: Equivalent antagonist potencies of compound was measured after 24 hr of icv administration; type: functional
[13] = (§5) Ratio of effective dose of morphine at 24 hr after antagonism treatment by icv administration in mouse (4.8 nmol) divided by its control ED50; type: functional
Outline: (§6)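 Mice got antagonist icv at 4.8 nmol/mouse. At set times afterwards, morphine was given sc, and radiant heat tail-flick antinociception was measured 30 min later. The morphine ED50 was divided by the control ED50. Results are given with 95% confidence limits from three or four animals.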

[14] = (§7) Ratio of effective dose of morphine at 24 hr after antagonism treatment by sc administration in mouse divided by its control; type: functional
Outline: (§8)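 Mice got antagonist sc at 5 mg/kg. At 30 min or 24 h, sc morphine was given 30 min before radiant heat tail-flick testing. The morphine ED50 was divided by the control ED50, with 95% confidence limits from three or four animals.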

[15] = (§9) Ratio of effective dose of morphine at 30 min after antagonism treatment by sc administration in mouse divided by its control; type: functional; outline: as §8
[16] = (§10) Ratio of effective dose of morphine at 2 hr after antagonist treatment by icv administration in mouse (4.8 nmol) divided by its control; type: functional; outline: as §6
[17] = Ratio of effective dose of morphine at 48 hr after antagonism treatment by icv administration in mouse (4.8 nmol) divided by its control ED50; type: functional; outline: as §6
Mus musculus [18] = assay: Equivalent antagonist potencies of compound was measured after 24 hr of icv administration; antagonist dose; type: functional
[19] = Ratio of effective dose of morphine at 72 hr after antagonism treatment by icv administration in mouse (4.8 nmol) divided by its control ED50; type: functional; outline: as §6
Mus musculus [20] = assay: Equivalent antagonist potencies of compound was measured after 24 hr of sc administration; antagonist dose; type: functional
[21] = Ratio of effective dose of morphine at 24 hr after antagonism treatment by sc administration in mice divided by its control); type: functional; outline: as §8
Mus musculus [22] = assay: Equivalent antagonist potencies of compound was measured after 24 hr of icv administration in mice; antagonist dose; type: functional
Mus musculus [23] = assay: Equivalent antagonist potencies of compound was measured after 24 hr of sc administration in mice; antagonist dose; type: functional
[24] = Ratio of effective dose of morphine at 24 hr after antagonism treatment by icv administration in mice (4.8 nmol) divided by its control ED50; type: functional; outline: as §6
[25] = Ratio of effective dose of morphine at 30 min after antagonism treatment by sc administration in mice divided by its control; type: functional; outline: as §8
[26] = Ratio of Equivalent antagonist potencies after 24 hr of icv administration/Equivalent antagonist potencies after 24 hr of sc administration in mice was determined; type: functional
[27] = Ratio of effective dose of morphine at 2 hr after antagonist treatment by icv administration in mice (4.8 nmol) divided by its control; type: functional; outline: as §6
Mus musculus [28] = assay: as §5; type: functional; outline: as §6
Mus musculus [29] = assay: as §7; type: functional; outline: as §8
Mus musculus [30] = assay: as §9; type: functional; outline: as §8
Mus musculus [31] = assay: as §10; type: functional; outline: as §6

Mu-type opioid receptor (Cavia porcellus, UniProt P97266), sequence (P97266 whole entry): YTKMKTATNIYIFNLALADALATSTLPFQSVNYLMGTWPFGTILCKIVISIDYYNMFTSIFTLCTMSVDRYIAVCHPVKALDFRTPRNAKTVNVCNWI
Mu-type opioid receptor (Mus musculus, UniProt P42866), sequence (P42866 whole entry): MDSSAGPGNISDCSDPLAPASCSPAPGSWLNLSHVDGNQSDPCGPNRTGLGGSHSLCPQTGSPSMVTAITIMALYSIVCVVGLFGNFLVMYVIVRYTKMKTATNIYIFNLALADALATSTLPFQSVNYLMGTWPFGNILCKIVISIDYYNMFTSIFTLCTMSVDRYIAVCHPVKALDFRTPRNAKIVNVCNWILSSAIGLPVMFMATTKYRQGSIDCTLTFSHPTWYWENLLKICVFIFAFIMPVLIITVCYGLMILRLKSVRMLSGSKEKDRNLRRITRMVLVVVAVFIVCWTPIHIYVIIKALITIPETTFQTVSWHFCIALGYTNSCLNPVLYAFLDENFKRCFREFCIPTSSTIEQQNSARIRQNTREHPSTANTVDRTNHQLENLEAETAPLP

Work on `COC(=O)/C=C/C(=O)N[C@@H]1CC[C@@]2(O)[C@H]3Cc4ccc(O)c5c4[C@@]2(CCN3CC2CC2)[C@H]1O5` yielded a Ratio [1] of 3.9, a Ratio [2] of 3.9 and a Ratio [3] of 74. The Ratio [4] was 9.7, the Ratio [5] was 6.6 and the Ratio [6] was 2.4. For the same compound, the Inhibition (Mus musculus [7]) was 2.5 µM/kg, the Ratio [8] was 19.5 and the Ratio [9] was 1.1. It also gave an IC50 (Mu-type opioid receptor [10]) of 82 nM, an IC50 (Mu-type opioid receptor [11]) of 4.8 nM and an Inhibition (Mus musculus [12]) of 0.034 µM/kg.
`COC(=O)CC(SCC(N)C(=O)O)C(=O)N[C@@H]1CC[C@@]2(O)[C@H]3Cc4ccc(O)c5c4[C@@]2(CCN3CC2CC2)[C@H]1O5` (stereo not given in full) gave a Ratio [13] of 42.2, a Ratio [3] of 1250 and a Ratio [14] of 1.3. The Ratio [15] was 1.4, the Ratio [16] was 4.8 and the Ratio [17] was 2.8. It also gave a Ratio [8] of 1.7, an Inhibition (Mus musculus [18]) of 0.004 µM/kg and a Ratio [9] of 1. For the same compound, the Ratio [19] was 1.3, the IC50 (Mu-type opioid receptor [10]) was 140 nM and the IC50 (Mu-type opioid receptor [11]) was 22 nM. It also gave an Inhibition (Mus musculus [20]) of 5 µM/kg.
`COC(=O)CC(SCC(NC(=O)CCC(N)C(=O)O)C(=O)NCC(=O)O)C(=O)N[C@@H]1CC[C@@]2(O)[C@H]3Cc4ccc(O)c5c4[C@@]2(CCN3CC2CC2)[C@H]1O5` (stereo not given in full) showed a Ratio [21] of 2.6, an Inhibition (Mus musculus [22]) of 0.036 µM/kg and an Inhibition (Mus musculus [23]) of 3 µM/kg. It also gave a Ratio [24] of 6.3, a Ratio [25] of 3.8 and a Ratio [26] of 83. The Ratio [27] was 3.1, the Ratio [8] was 1.2 and the Ratio [9] was 0.3. It also gave an IC50 (Mu-type opioid receptor [10]) of 280 nM and an IC50 (Mu-type opioid receptor [11]) of 41 nM.
`NC(CSCC(=O)N[C@@H]1CC[C@@]2(O)[C@H]3Cc4ccc(O)c5c4[C@@]2(CCN3CC2CC2)[C@H]1O5)C(=O)O` (stereo not given in full) gave a Ratio (Mus musculus [28]) of 0.57, a Ratio (Mus musculus [29]) of 1.3 and a Ratio (Mus musculus [30]) of 3. For the same compound, the Ratio (Mus musculus [31]) was 3.
